Active and inactive are the calls of the source.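 Rule for the calls: active = change in binding activity of 20% or more in either direction; inactive = change in binding activity under 20%.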
Each molecule was assayed on HepG2 proliferation, sulforhodamine B absorbance, 7-10 days (assay: growth effect on ER-negative hepatoma cells – cell-based, absorbance, HepG2, counter-screen for AHR activator project, late-stage follow-up (AID 602173)). Conditions: at 10 µM.
How it was run: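 System: human hepatoma HepG2 cells, estrogen receptor-negative; Buffer or medium: α-MEM growth medium with 10% fetal bovine serum; Compound dosing: one dose, 10 µM compound; Schedule: cells settled 24 h before dosing, exposure at 37 °C; Signal: SRB absorbance at 490 nm, 650 nm corrected; Read-out basis: proliferation relative to DMSO vehicle wells.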
With `Cc1csc(SCC(=O)Nc2ccc(Cl)cn2)n1` the proliferation change, negative = inhibition was 12.2% (inactive).
Work on `COc1ccc(NC(=O)c2cccc3c(Br)cccc23)cc1` yielded a proliferation change, negative = inhibition of -38.5%.
`Cc1ccc(-c2cc(-c3cccs3)[nH]n2)c(O)c1` showed a proliferation change, negative = inhibition of -97.5%.
Molecule `CCOC(=O)Cc1cc(-c2ccc(O)cc2)nc2ccc3ccccc3c12` has a proliferation change, negative = inhibition of -29%.
In the case of `Cc1nc(N)nc(Nc2ccc(Cl)cc2)c1Br`, the proliferation change, negative = inhibition is reported as -19.5% (inactive).
For `Cc1nnc(N2C(=O)c3cccc4c([N+](=O)[O-])ccc(c34)C2=O)s1`, the proliferation change, negative = inhibition was -12.8% (inactive).
In the case of `CCOc1ccc(-c2cc(C)n3nc(C(N)=O)cc3n2)cc1`, the proliferation change, negative = inhibition is reported as 11.8% (inactive).
For `Cc1c(-c2ccn[nH]2)cc(NC(=O)c2ccc(Cl)cc2)c(=O)n1N`, the proliferation change, negative = inhibition was -6% (inactive).
For `Cn1c(C(=O)N2CCC(C(N)=O)CC2)cc2cc(Cl)ccc21`, the proliferation change, negative = inhibition was 3.8% (inactive).
In the case of `COc1ccccc1NC(=O)c1ccc(C(=O)Nc2ccccc2OC)nc1`, the proliferation change, negative = inhibition is reported as -49.8%.

Source: PubChem BioAssay AID602173 (The Scripps Research Institute Molecular Screening Center, 2012)
